Assay outcomes: PubChem, several laboratories
UPR CHOP act – activators of apoptotic CHOP UPR arm, primary screen, cell-based, CHO-CHOP luciferase reporter, luminescence, uHTS; UPR activation; percent of tunicamycin response over DMSO baseline; activation, % at 10 µM; hit rate 0.34% among 330,000;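 active = at 10 µM dose, activation of 40% or more, normalized to positive control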;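 note: 100% = tunicamycin at 10 µg/mL and 0% = DMSO alone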
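Test system: CHO-CHOP cells, stable luciferase reporter of PERK-eIF2a-CHOP signalling | Quantity: 500 CHO-CHOP cells per well | Buffer or medium: F12 plus 10% serum | Compound dosing: 10 µM single point, 0.5% DMSO | Schedule: 6 h compound treatment, 37 °C | Signal: Luciferase luminescence | Control set: Tunicamycin high control, DMSO low control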
MPTP block – mitochondrial permeability transition pore inhibitors, primary screen, biochemical, isolated mouse mitochondria, absorbance | Ca2+ swelling absorbance, 30 min | inhibition, % at 10 µM | hit rate 1.4% among 360,000 | AID 602449, 2012;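 active = inhibition of 50% or more, scaled per plate between neutral and stimulator controls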;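 note: 0% = DMSO wells given calcium and 100% = 1 mM EGTA wells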
GRIN3A LBD mod – binders of NR3A ligand-binding domain, primary screen, biophysical, differential scanning fluorimetry, uHTS | Glutamate receptor ionotropic, NMDA 3A (GRIN3A) ligand-binding domain | NR3A LBD differential scanning fluorimetry, Tm shift; 0% = protein alone, 100% = glycine-bound protein | Tm shift relative to glycine control, % at 25 µM | hit rate 2.5% among 340,000;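 active = melting temperature shift of at least 10% of the positive control shift, at one fixed dose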
CHOP inhibitor – inhibitors of CHOP promoter induction, primary screen, cell-based, unfolded protein response, luciferase reporter; CHO-K1 CHOP-promoter luciferase, tunicamycin-induced, 15-18 h; inhibition, % at 10 µM; hit rate 3.8% among 220,000;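 active = compounds that reduced the stress-induced luciferase reporter signal by more than about 70% of percent inhibition, limit read from the data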;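 note: 0% = tunicamycin plus vehicle and 100% = wells without tunicamycin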
UPR XBP1 act – activators of adaptive XBP1 UPR arm, primary screen, cell-based, CHO-XBP1 luciferase reporter, luminescence, uHTS | AID 463104, 2010 | IRE1-XBP1 UPR activation; percent of tunicamycin response, DMSO as zero | hit rate 0.33% among 330,000 | activation, % at 20 µM;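 active = versus positive control, 20 µM dose yields 30% or more activation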;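 note: 100% = tunicamycin at 10 µg/mL and 0% = DMSO only wells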
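Material: CHO cell line with stable XBP1 luciferase reporter; buffer or medium: F12 medium containing 10% fetal bovine serum; compound: single point, 20 µM final compound, 1% DMSO; incubation: 6 h treatment, 37 °C; measured by: glow luminescence from Steady-Glo reagent; evaluation: activation, % of tunicamycin; control set: tunicamycin high, DMSO low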
aDG glyco act – activators of alpha-DG glycosylation, primary screen, uHTS, Pro5-aDG cells, AlphaScreen | alpha-DG glycosylation AlphaScreen (IIH6); 0% Pro5, 100% B10-LARGE cell signal | activation, % at 10 µM | hit rate 0.22% among 360,000 | AID 624168, 2012;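 active = activation of at least 8% versus controls, or a plate z-score of at least 8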;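 note: Pro5 are CHO cells carrying HIG-tagged alpha-DG that lacks glycosylation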
CHOP inh conf – retest of CHOP induction inhibitors, confirmation, cell-based; shares compounds with CHOP inhibitor; CHO-CHOP promoter luciferase reporter, tunicamycin-induced, luminescence; inhibition, % at 10 µM; hit rate 45% among 2,100;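 active = mean of three repeat readings of reporter signal inhibition above a set limit, cut at about 70% in these data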;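 note: 0% = tunicamycin plus vehicle and 100% = wells lacking tunicamycin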
* marks the source's active call; other numbers are inactive results; . = no result given. A selection: hits, their analogues and other compounds. The true share with any hit is near 5.6%.

SMILES | UPR CHOP act | MPTP block | GRIN3A LBD mod | CHOP inhibitor | UPR XBP1 act | aDG glyco act | CHOP inh conf
C[C@H](NC(=O)c1nc[nH]c1C(=O)N[C@@H](Cc1ccccc1)C(=O)OC(C)(C)C)C(=O)OC(C)(C)C | -0.1 | 1.4 | -15.5 | 97.0* | -4.0 | -0.2 | 99.8*
CCOC(=O)c1nc(S(C)(=O)=O)ncc1Cl | -6.6 | 1.8 | 0.8 | . | -8.5 | 0.5 | 92.3*
O=C(Nc1cc(S(=O)(=O)N2CCOCC2)ccc1N1CCCC1)c1ccc(Cl)cc1 | 5.1 | -2.4 | 1.0 | . | 0.3 | 0.0 | .
Cc1ccc(Oc2ccc(NC(=O)C3=CC=CN4CCS(=O)(=O)N=C34)cc2)cc1 | -1.3 | -0.5 | 5.9 | . | 1.4 | 0.0 | .
CN1COc2ccc3ccccc3c2C1 | -0.8 | 0.9 | 0.1 | -2.9 | -2.5 | -0.2 | .
CCN1CCN(c2ccc(S(=O)(=O)N3CCCCC3)cc2NC(=O)/C=C/c2ccc(OC(F)F)cc2)CC1 | 2.3 | 9.0 | -6.4 | . | 4.9 | 0.7 | .
Oc1ccc(N=Nc2cccc(C(F)(F)F)c2)cc1C=Nc1ccc(N2CCOCC2)cc1 | 5.2 | 29.1 | -8.4 | 104.0* | 2.0 | -0.4 | 73.0*
O=C(O)/C=C/c1ccc([N+](=O)[O-])o1 | -1.1 | 0.9 | -0.6 | 26.7 | -0.9 | -0.1 | .
C=C1C(=O)O[C@@H]2[C@H]1[C@@H](OC(=O)/C(C)=C/C)C/C(C)=C\C(=O)/C=C(\C)[C@@H]2O | 13.8 | -0.1 | 3.2 | 107.4* | -7.2 | -0.2 | 68.6
Cc1ccccc1NC(=O)CSc1nc(N)c(C#N)c(-c2cccs2)c1C#N | 1.0 | 5.4 | 0.3 | 105.2* | -0.7 | 0.3 | 21.4
Cc1nn(-c2ccc(C(F)(F)F)cn2)c(C)c1Oc1ccccc1O | 0.8 | 2.6 | -6.9 | 100.0* | -0.6 | -0.1 | 101.6*
Cc1cc(C2(c3ccc(O)c(C)c3)C(=O)Nc3ccccc32)ccc1O | 1.0 | 3.7 | 6.3 | 105.4* | 1.1 | 0.6 | 119.2*
CCCn1c(N)c(N(CCOC)C(=O)c2cc(S(=O)(=O)N3CCCCCC3)ccc2OC)c(=O)[nH]c1=O | -0.1 | -0.7 | -3.0 | . | 1.5 | 1.3 | .
O=C(c1ccco1)N1CCN(c2c(-c3ccccc3)c3cc(Cl)ccc3[nH]c2=O)CC1 | -0.1 | 0.4 | -18.3 | 97.5* | -3.6 | 0.2 | 115.2*
O=C(O)c1ccccc1Nc1ccc([N+](=O)[O-])cc1C(=O)O | 0.1 | 0.2 | 2.0 | 3.1 | -1.9 | -0.2 | .
CN(c1ccccc1)c1ccc(/C=C/[N+](=O)[O-])cc1 | . | -0.6 | 16.2* | 109.8* | . | -0.7 | -96.5
CCSc1nc2nccnc2c(=O)[nH]1 | . | -3.0 | -0.6 | . | . | 0.2 | .
Cc1nnc(Sc2cc(NCCO)c([N+](=O)[O-])c3nonc23)s1 | . | 11.1 | -2.2 | 98.0* | . | 0.1 | -10.8
Cc1cc(=O)[nH]c2c1c(C)nn2-c1ccccc1 | -0.6 | -0.1 | -0.1 | 27.5 | 3.2 | 0.4 | .
O=c1[nH]c(/C=C/c2cccc([N+](=O)[O-])c2)c([N+](=O)[O-])c(=O)[nH]1 | 1.1 | -4.6 | -2.4 | . | -2.5 | -0.1 | .
CCOC(=O)C1=C(Cc2ccc(F)cc2)C(=O)c2ccccc2C1=O | 125.3* | 14.0 | -8.3 | 108.0* | -2.4 | -0.1 | 36.7
Cc1cc(C)cc(-n2c(N)c(C(=O)Nc3c(C)n(C)n(-c4ccccc4)c3=O)c3nc4ccccc4nc32)c1 | 10.1 | -0.6 | -7.1 | 104.9* | 1.1 | 0.0 | 38.7
O=C(O)CCCN1C(=O)/C(=C\c2ccccc2OCc2ccccc2)SC1=S | -0.4 | 3.2 | 3.8 | . | -1.3 | 0.1 | .
N#CC1=C(N)N2C(=C(C#N)C1c1ccc(Br)cc1)Nc1ccccc12 (stereo not given) | 3.5 | . | 22.6* | 105.5* | 9.6 | . | 94.4*
Cn1c(=O)n(CCOc2ccc(Cl)cc2Cl)c2ccccc21 | 1.5 | -1.7 | 7.7 | 97.7* | 0.1 | 0.4 | 71.2*
SMILES | UPR CHOP act | MPTP block | GRIN3A LBD mod | CHOP inhibitor | UPR XBP1 act | aDG glyco act | CHOP inh conf
CCOc1ccc2nc(NC(=O)COC)sc2c1 | 0.9 | -0.7 | -0.6 | 0.7 | -3.4 | -0.1 | .
COc1ccc(Cl)cc1NC(=O)COC(=O)C1COc2ccccc2O1 (stereo not given) | 0.2 | 0.2 | -3.6 | . | -0.5 | 0.1 | .
O=C(Nc1ccc(-c2nc3ccccc3s2)cc1)C1=COCCO1 | -6.3 | 4.1 | 30.1* | 103.9* | -11.1 | 0.0 | 92.1*
CCOc1ccccc1C(=O)N/N=C/c1c[nH]c2ccccc12 | 1.4 | -1.2 | 4.0 | 11.5 | 1.1 | 0.0 | .
Cc1cccc(Nc2nc(N)c([N+](=O)[O-])c(NCc3ccccc3)n2)c1 | 1.5 | 6.7 | 0.8 | 101.9* | 3.1 | -0.2 | 24.7
O=Nc1ccc2oc(=O)ccc2c1 | . | . | . | 0.2 | . | . | .
Cc1ccc(NC(=O)CNC(=O)C2CCCCC2)nc1 | 0.9 | -1.2 | -1.9 | . | 0.7 | -0.1 | .
COc1ccc(OC)c(NP2(=O)OCC(C)([N+](=O)[O-])CO2)c1 (stereo not given) | . | -1.4 | -1.6 | . | . | 0.1 | .
O=C1NC(=S)S/C1=C\C=C\c1ccc([N+](=O)[O-])o1 | . | 39.9 | 4.1 | 105.1* | . | -0.3 | 117.4*
Nc1nc(CSc2nc3ccccc3s2)nc(Nc2ccccc2)n1 | -0.7 | . | . | 51.7 | -0.1 | . | .
COc1ccc(N(CC(=O)NC2CCS(=O)(=O)C2)S(=O)(=O)c2cc(C)ccc2C)cc1 (stereo not given) | -0.6 | -0.1 | -0.6 | . | -2.0 | 0.1 | .
CCC(C)(C)NC(=O)C(c1cccn1C)N(C(=O)Cn1nnc2ccccc21)c1ccc(NC(C)=O)cc1 (stereo not given) | 0.6 | -0.2 | -1.4 | 8.0 | -5.0 | -0.1 | .
Oc1[nH]c2ccccc2c1N=Nc1ccc(F)cc1 | 0.5 | 2.2 | 0.4 | 97.0* | 0.8 | -0.4 | 59.2
CC1(C(=O)NS(=O)(=O)c2ccc3ccccc3c2)CCN1C(=O)Cc1ccc(Cl)cc1Cl (stereo not given) | . | 1.5 | . | . | . | -0.3 | .
